Measured values: ChEMBL document CHEMBL3045676, “Anti-tobacco mosaic virus (TMV) Quassinoids from Brucea javanica (L.) Merr” (J Agric Food Chem, 2010)
Active and inactive are the calls of the source. The calls are words filed in the database; no cut-off is given here.

Tests used:
[1] = system: Tobacco mosaic virus; test: Antiviral activity against Tobacco mosaic virus strain U1 (TMV) infected Nicotiana tabacum cv. K326 leaves assessed as decrease in Tobacco mosaic virus coat protein level at 20 uM at 25 degC treated at 6 hr after viral inoculation measured after 48 hr by leaf disk method/western blot analysis; type: functional, organism-based
Procedure, shortened: (§1)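 N. tabacum cv. K326 leaves (5-6-leaf stage) mechanically inoculated with TMV (32 μg/mL in 0.01 M PBS). After 6 h, 1 cm disks without major veins were cut and floated on compound solution, with DMSO negative control and ningnanmycin positive control, at 25 °C for 48 h. Coat protein was then detected by SDS-PAGE and Western blot with polyclonal anti-TMV antibody and AP-conjugated anti-rabbit IgG using NBT/BCIP; samples run in duplicate.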

[2] = system: Tobacco mosaic virus; test: In vivo antiviral activity against Tobacco mosaic virus strain U1 (TMV) infected left side of Nicotiana glutinosa leaves assessed as decrease in local lesion numbers at 20 uM co-incubated with virus for 30 min before inoculation onto leaves measured at 3-4 days after viral challenge by half-leaf method; type: functional
Procedure, shortened: (§2)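 Half-leaf test on N. glutinosa at the 5-6-leaf stage. Compound was dissolved in DMSO, diluted in water and mixed with TMV (32 μg/mL in 0.01 M PBS) for 30 min, then rubbed onto the left half-leaf; the right half received virus plus DMSO. Local lesions were counted after 3-4 days, with three repetitions. Inhibition % = (C−T)/C×100 using mean lesion counts. IC50 was taken from a 1.25-20 μM series.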

[3] = system: Tobacco mosaic virus; test: In vivo antiviral activity against Tobacco mosaic virus strain U1 (TMV) infected left side of Nicotiana glutinosa leaves assessed as decrease in local lesion numbers co-incubated with virus for 30 min before inoculation onto leaves measured at 3-4 days after viral challenge by half-leaf method; type: functional, organism-based; procedure, shortened: as §2
[4] = system: Tobacco mosaic virus; test: In vivo antiviral activity against Tobacco mosaic virus strain U1 (TMV) infected left side of Nicotiana glutinosa leaves assessed as decrease in local lesion numbers at 2.5 uM co-incubated with virus for 30 min before inoculation onto leaves measured at 3-4 days after viral challenge by half-leaf method; type: functional; procedure, shortened: as §2
[5] = system: Tobacco mosaic virus; test: In vivo antiviral activity against Tobacco mosaic virus strain U1 (TMV) infected left side of Nicotiana glutinosa leaves assessed as decrease in local lesion numbers at 5 uM co-incubated with virus for 30 min before inoculation onto leaves measured at 3-4 days after viral challenge by half-leaf method; type: functional; procedure, shortened: as §2
[6] = system: Tobacco mosaic virus; test: In vivo antiviral activity against Tobacco mosaic virus strain U1 (TMV) infected left side of Nicotiana glutinosa leaves assessed as decrease in local lesion numbers at 1.25 uM co-incubated with virus for 30 min before inoculation onto leaves measured at 3-4 days after viral challenge by half-leaf method; type: functional; procedure, shortened: as §2
[7] = system: Tobacco mosaic virus; test: In vivo antiviral activity against Tobacco mosaic virus strain U1 (TMV) infected left side of Nicotiana glutinosa leaves assessed as decrease in local lesion numbers at 10 uM co-incubated with virus for 30 min before inoculation onto leaves measured at 3-4 days after viral challenge by half-leaf method; type: functional; procedure, shortened: as §2
[8] = system: Tobacco mosaic virus; test: Antiviral activity against Tobacco mosaic virus strain U1 (TMV) infected Nicotiana tabacum cv. K326 leaves assessed as decrease in Tobacco mosaic virus coat protein level at 25 degC treated at 6 hr after viral inoculation measured after 48 hr by leaf disk method/western blot analysis; type: functional, organism-based; procedure, shortened: as §1
[9] = system: Tobacco mosaic virus; test: Ratio of ningnamycin IC50 to compound IC50 for Tobacco mosaic virus strain U1 (TMV) infected left side of Nicotiana glutinosa leaves by half-leaf method; type: functional
Procedure, shortened: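 Ratio of IC50 values from the half-leaf N. glutinosa lesion assay, with ningnanmycin as the reference compound. Virus (32 μg/mL) was premixed with compound for 30 min before inoculation, and lesions were counted after 3-4 days.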

[10] = system: Tobacco mosaic virus; test: Antiviral activity against Tobacco mosaic virus strain U1 (TMV) infected Nicotiana glutinosa leaves assessed as protective effect by decrease in local lesion number at 20 uM treated 6 hr prior to viral inoculation measured at 3-4 days after viral challenge; type: functional
Procedure, shortened: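 N. glutinosa plants pretreated with compound solutions (DMSO diluted in distilled water) or DMSO solution for 6 h, then inoculated with TMV and kept in an insect-free greenhouse 3-4 days until local lesions were visible; inhibition rate calculated from local lesion counts.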

COC(=O)[C@]12OC[C@]34[C@H]([C@@H](O)[C@@H]1O)[C@@]1(C)C=C(O[C@@H]5O[C@H](CO)[C@@H](O)[C@H](O)[C@H]5O)C(=O)[C@@H](C)[C@@H]1C[C@H]3OC(=O)[C@H](OC(C)=O)[C@@H]24 [YADANZIOSIDE F]
inhibition [1]: Active
inhibition in vivo at 20 µM [2]: 31.1%

COC(=O)[C@]12OC[C@]34[C@H]([C@@H](O)[C@@H]1O)[C@@]1(C)CC(=O)C(O)=C(C)[C@@H]1C[C@H]3OC(=O)[C@H](OC(=O)C=C(C)C)[C@@H]24 [BRUSATOL]
IC50 [3]: 3.42 µM
inhibition in vivo at 2.5 µM [4]: 48.8%
inhibition in vivo at 5 µM [5]: 64.7%
inhibition in vivo at 1.25 µM [6]: 20%
inhibition in vivo at 10 µM [7]: 71.5%
inhibition [8]: Dose-dependent effect
Ratio IC50 [9]: 34
inhibition [1]: Active
inhibition at 20 µM [10]: 77.5%
inhibition in vivo at 20 µM [2]: 88.9%

COC(=O)[C@@]12OC[C@]34[C@H]([C@@H](O)[C@@H]1O)[C@@]1(C)C=C(O[C@@H]5O[C@H](CO)[C@@H](O)[C@H](O)[C@H]5O)C(=O)[C@@H](C)[C@@H]1C[C@H]3OC(=O)[C@H](OC(=O)C=C(C)C)[C@@H]24 [BRUCEOSIDE A]
inhibition [1]: Active
inhibition in vivo at 20 µM [2]: 24.1%

CC1=C[C@H](O[C@@H]2O[C@H](CO)[C@@H](O)[C@H](O)[C@H]2O)[C@@H](O)[C@]2(C)[C@H]3[C@@H](O)[C@H](O)[C@]4(C)OC[C@@]35[C@@H](C[C@@H]12)OC(=O)[C@H](O)[C@]54O [YADANZIGAN]
inhibition [1]: Active
inhibition in vivo at 20 µM [2]: 30.6%

CC1=CC(=O)[C@@H](O)[C@]2(C)[C@H]3[C@@H](O)[C@H](O)[C@]4(CO)OC[C@@]35[C@@H](C[C@@H]12)OC(=O)[C@H](O)[C@]54O [YADANZIOLIDE A]
IC50 [3]: 5.5 µM
inhibition in vivo at 2.5 µM [4]: 39.2%
inhibition in vivo at 5 µM [5]: 46.1%
inhibition in vivo at 1.25 µM [6]: 22.4%
inhibition in vivo at 10 µM [7]: 58.7%
inhibition [1]: Active
inhibition in vivo at 20 µM [2]: 75%

CC1=CC(=O)[C@@H](O)[C@]2(C)[C@H]3[C@@H](O)[C@H](O)[C@]4(C)OC[C@@]35[C@@H](C[C@@H]12)OC(=O)[C@H](O)[C@]54O [BRUCEINE D]
IC50 [3]: 5.29 µM
inhibition in vivo at 2.5 µM [4]: 29.1%
inhibition in vivo at 5 µM [5]: 47.9%
inhibition in vivo at 1.25 µM [6]: 21.4%
inhibition in vivo at 10 µM [7]: 66.7%
inhibition [1]: Active
inhibition at 20 µM [10]: 72.2%
inhibition in vivo at 20 µM [2]: 78.6%

COC(=O)[C@]12OC[C@]34[C@H]([C@@H](O)[C@@H]1O)[C@@]1(C)C=C(O[C@@H]5O[C@H](CO)[C@@H](O)[C@H](O)[C@H]5O)C(=O)[C@@H](C)[C@@H]1C[C@H]3OC(=O)[C@H](OC(=O)/C=C(\C)C(C)(C)OC(C)=O)[C@@H]24 [Yadanzioside G]
inhibition [1]: Active
inhibition in vivo at 20 µM [2]: 33.7%

COC(=O)[C@@]12OC[C@]34[C@H]([C@@H](O)[C@@H]1O)[C@@]1(C)CC(=O)C(O)=C(C)[C@@H]1C[C@H]3OC(=O)[C@H](OC(C)=O)[C@@H]24 [BRUCEINE B]
IC50 [3]: 3.47 µM
inhibition in vivo at 2.5 µM [4]: 40.6%
inhibition in vivo at 5 µM [5]: 65.2%
inhibition in vivo at 1.25 µM [6]: 20.5%
inhibition in vivo at 10 µM [7]: 81.5%
inhibition [1]: Active
inhibition at 20 µM [10]: 86.3%
inhibition in vivo at 20 µM [2]: 88.9%

COC1=C[C@@H](C)[C@@H]2C[C@H]3OC(=O)C[C@H]4[C@@H](C)[C@H](OC)[C@@H](O)[C@H]([C@@]2(C)C1=O)[C@@]34C
inhibition [1]: inactive

COC(=O)[C@]12OC[C@]34[C@H]([C@@H](O)[C@@H]1O)[C@@]1(C)CC(=O)[C@H](O)[C@@H](C)[C@@H]1C[C@H]3OC(=O)[C@H](OC(=O)C=C(C)C)[C@@H]24 [JAVANICOLIDES E]
inhibition in vivo at 20 µM [2]: 52%

COC(=O)[C@]12OC[C@]34[C@H]([C@@H](O)[C@@H]1O)[C@@]1(C)CC(=O)C(O[C@@H]5O[C@H](CO)[C@@H](O)[C@H](O)[C@H]5O)=C(C)[C@@H]1C[C@H]3OC(=O)[C@H](OC(C)=O)[C@@H]24 [YADANZIOSIDE I]
IC50 [3]: 4.22 µM
inhibition in vivo at 2.5 µM [4]: 35.4%
inhibition in vivo at 5 µM [5]: 54.9%
inhibition in vivo at 1.25 µM [6]: 26.1%
inhibition in vivo at 10 µM [7]: 67.9%
inhibition [1]: Active
inhibition in vivo at 20 µM [2]: 81.5%

COC(=O)[C@]12OC[C@]34[C@H]([C@@H](O)[C@@H]1O)[C@@]1(C)[C@H](O)[C@@H](O)C=C(C)[C@@H]1C[C@H]3OC(=O)[C@H](OC(C)=O)[C@@H]24 [YADANZIOSIDE D]
IC50 [3]: 5.66 µM
inhibition in vivo at 2.5 µM [4]: 38.5%
inhibition in vivo at 5 µM [5]: 48.4%
inhibition in vivo at 1.25 µM [6]: 21.4%
inhibition in vivo at 10 µM [7]: 59.2%
inhibition [1]: Active
inhibition in vivo at 20 µM [2]: 70.8%

COC(=O)[C@]12OC[C@]34[C@H]([C@@H](O)[C@@H]1O)[C@@]1(C)CC(=O)C(O[C@@H]5O[C@H](CO)[C@@H](O)[C@H](O)[C@H]5O)=C(C)[C@@H]1C[C@H]3OC(=O)[C@H](OC(=O)C=C(C)C)[C@@H]24 [Bruceoside-B]
IC50 [3]: 4.64 µM
inhibition in vivo at 2.5 µM [4]: 31.7%
inhibition in vivo at 5 µM [5]: 53.8%
inhibition in vivo at 1.25 µM [6]: 21.4%
inhibition in vivo at 10 µM [7]: 66.7%
inhibition [1]: Active
inhibition at 20 µM [10]: 90.2%
inhibition in vivo at 20 µM [2]: 78.4%

COC(=O)[C@]12OC[C@]34[C@H]([C@@H](O)[C@@H]1O)[C@@]1(C)CC(=O)[C@H](O)[C@@H](C)[C@@H]1C[C@H]3OC(=O)[C@H](OC(=O)/C=C(\C)C(C)(C)OC(C)=O)[C@@H]24 [JAVANICOLIDE F]
inhibition in vivo at 20 µM [2]: 52.1%

COC(=O)[C@]12OC[C@@]34[C@@H](CC5=C(C)C(=O)C(O)=C[C@]5(C)[C@H]3[C@@H](O)[C@@H]1O)OC(=O)[C@H](OC(C)=O)[C@@H]24 [DEDYDROBRUCEINE B]
inhibition [1]: Active
inhibition in vivo at 20 µM [2]: 59.1%

COC(=O)[C@]12OC[C@]34[C@H]([C@@H](O)[C@@H]1O)[C@@]1(C)CC(=O)C(O[C@@H]5O[C@H](CO)[C@@H](O)[C@H](O)[C@H]5O)=C(C)[C@@H]1C[C@H]3OC(=O)[C@H](OC(=O)/C=C(\C)C(C)(C)O)[C@@H]24 [Yadanzioside L]
IC50 [3]: 4.86 µM
inhibition in vivo at 2.5 µM [4]: 35%
inhibition in vivo at 5 µM [5]: 53.3%
inhibition in vivo at 1.25 µM [6]: 20%
inhibition in vivo at 10 µM [7]: 64.3%
inhibition [1]: Active
inhibition at 20 µM [10]: 54.4%
inhibition in vivo at 20 µM [2]: 73.8%

CC1=C[C@H](O)[C@@H](O)[C@]2(C)[C@H]3[C@@H](O)[C@H](O)[C@@]4(C)OC[C@@]35[C@@H](C[C@@H]12)OC(=O)[C@H](O)[C@]54O [BRUCEINE E]
inhibition [1]: Active
inhibition in vivo at 20 µM [2]: 28.7%

CNCC(=O)N[C@@H](CO)C(=O)N[C@H]1[C@H](O)[C@@H](O)[C@H](n2ccc(N)nc2=O)O[C@@H]1C(N)=O [NINGNANMYCIN]
inhibition in vivo at 2.5 µM [4]: 37.9%
inhibition in vivo at 5 µM [5]: 46.6%
inhibition in vivo at 1.25 µM [6]: 28%
inhibition in vivo at 10 µM [7]: 67.5%
inhibition in vivo at 20 µM [2]: 25.3%
